Results on 18 compounds are retold here after ChEMBL document CHEMBL1641555, “Asymmetric synthesis of phenanthroindolizidine alkaloids with hydroxyl group at the C14 position and evaluation of their antitumor activities” (Bioorg Med Chem Lett, 2011).

One data set concerns KB. In words: Cytotoxicity against human KB cells after 96 hrs by WST-8 assay. Type of data set: functional, cell-based. An outline of the steps: (§1)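 KB, A549 and HT-29 cells in exponential growth were seeded at 10³ cells/well. Serially diluted compounds were added the following day and incubated for 96 h. WST-8 reagent was then added for 1 h at 37 °C, and viability was read as absorbance at 450 nm.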
A general note: Tetrazolium dyes change colour on reduction, which living cells bring about.

Another data set concerns HT-29. The data set is described as follows: Cytotoxicity against human HT-29 cells after 96 hrs by WST-8 assay. Type of data set: functional, cell-based. The conditions noted are these: HT-29, 96 h. The method in brief: as §1
For a further data set, the system named is A549. In words: Cytotoxicity against human A549 cells after 96 hrs by WST-8 assay. Type of data set: functional, cell-based. Particulars: A549, 96 h. An outline of the steps:
as §1

Data set [1] deals with Mus musculus. The data set is described as follows: Toxicity in mouse Meth-A cells xenografted BALB/c mouse assessed as mortality at 50 mg/kg, iv. The conditions noted are these: in vivo. Also noted: dose 50 mg/kg, route intravenous. It counts as organism-based. The method in brief: (§2)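 Meth A sarcoma cells, 2.5 × 10⁵ per mouse, inoculated sc into 7-week-old male BALB/c mice, 5 per group. Samples given iv on days 1, 5 and 9. Animals followed to day 21 after tumor inoculation, when tumors were weighed.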

Data set [2] in a line: Antitumor activity against mouse Meth-A cells xenografted in BALB/c mouse assessed as tumor growth inhibition at 50 mg/kg, iv administered on day 1, 5, and 9 measured after 21 days relative to control. Type of data set: functional. The method in brief: (§3)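 Meth A sarcoma cells, 2.5 × 10⁵ per mouse, implanted sc in 7-wk-old male BALB/c mice, 5 per group. Compound given iv on days 1, 5 and 9. Tumors excised and weighed on day 21 after inoculation. Inhibition rate (%) = [1 − (mean tumor weight treated)/(mean tumor weight control)] × 100.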

A short description of data set [3]: Antitumor activity against mouse Meth-A cells xenografted in BALB/c mouse assessed as tumor growth inhibition at 25 mg/kg, iv administered on day 1, 5, and 9 measured after 21 days relative to control. It counts as functional. An outline of the steps: as §3
Data set [4] concerns Mus musculus. The data set is described as follows: Toxicity in mouse Meth-A cells xenografted BALB/c mouse assessed as mortality at 25 mg/kg, iv. It counts as organism-based. Also noted: dose 25 mg/kg, route intravenous. Particulars: in vivo. The method in brief: as §2
The subject of data set [5] is Mus musculus. In words: Toxicity in mouse Meth-A cells xenografted BALB/c mouse assessed as mortality at 100 mg/kg, iv. Type of data set: organism-based. Also noted: dose 100 mg/kg, route intravenous. Particulars: in vivo. The method in brief:
as §2

As a reminder, the IC50 is the concentration needed to halve the response being measured. The low end stands for higher potency, the high end for lower potency. As for `COc1cc2c3c(c4cc(O)ccc4c2cc1OC)[C@H](O)[C@@H]1CCCN1C3`, the IC50 with KB was found to be 0.0438 µM; in the data set on HT-29 it was 0.0068 µM; in the data set on A549 it was 0.0047 µM.
On to `COc1cc2c3c(c4cccc(O)c4c2cc1OC)[C@H](O)[C@@H]1CCCN1C3`, for which the IC50 in the data set with KB is 0.0014 µM; in the data set with HT-29, 0.0821 µM; in the data set with A549, 0.0033 µM.
One may read the inhibition in vivo as the relative decrease from the control value, in per cent. `COc1cc2c3c(c4ccc(O)cc4c2cc1OC)[C@@H](O)[C@H]1CCCN1C3`: the Activity entry in the data set with Mus musculus [1] and with Mus musculus [4] was “Non-toxic” in each case. Further, in data set [2], the inhibition in vivo at 50 mg/kg was determined as 12.5%. Besides, the inhibition in vivo at 25 mg/kg in data set [3] was determined as 7.2%. The values for the IC50 with KB, in the data set on HT-29 and with A549 were 0.003 µM, 0.0125 µM and 0.0109 µM, respectively.
As for `COc1ccc2c3c(c4cc(OC)c(OC)cc4c2c1)CN1CCC[C@H]1[C@H]3O`, the Activity result in the data set on Mus musculus [1] is reported as “Non-toxic”. The inhibition in vivo at 25 mg/kg in data set [3] worked out at 4.3%. The IC50 is 0.0042 µM with KB, 0.0021 µM in the data set on HT-29 and 0.0003 µM in the data set on A549.
With `COc1ccc2c3c(c4cc(OC)c(OC)cc4c2c1)CN1CCC[C@@H]1[C@@H]3O`, the IC50 with KB is 0.0474 µM; in the data set with HT-29, 0.0208 µM; in the data set with A549, 0.0155 µM.
In the same order, the values of `COc1cc2c3c(c4ccccc4c2cc1OC)[C@H](O)[C@@H]1CCCN1C3` are 0.0175 µM, 0.0106 µM and 0.0074 µM.
In the case of `COc1cc2c3c(c4ccccc4c2cc1OC)[C@@H](O)[C@H]1CCCN1C3`, the IC50 in the data set with KB was determined as 2.03 µM; in the data set with HT-29 it was 0.584 µM; with A549 it was 0.604 µM.
With `CCc1ccc2c3c(c4cc(OC)c(OC)cc4c2c1)CN1CCC[C@H]1[C@H]3O`, the results for the IC50 with KB, in the data set on HT-29 and in the data set with A549 were 0.18 µM, 0.135 µM and 0.559 µM, respectively.
In the same order, the values of `CCc1ccc2c3c(c4cc(OC)c(OC)cc4c2c1)CN1CCC[C@@H]1[C@@H]3O` are 1.59 µM, 0.321 µM and 0.268 µM.
On to `COc1cc2c3c(c4ccc(F)cc4c2cc1OC)[C@H](O)[C@@H]1CCCN1C3`, for which the IC50 stood at 0.049 µM with KB, 0.0196 µM with HT-29 and 0.0112 µM in the data set on A549.
On to `COc1cc2c3c(c4ccc(F)cc4c2cc1OC)[C@@H](O)[C@H]1CCCN1C3`, for which the values for the IC50 in the data set with KB, with HT-29 and with A549 were 0.653 µM, 0.106 µM and 0.0928 µM, respectively.
Take `COc1cc2c3c(c4ccc(OC(C)=O)cc4c2cc1OC)[C@H](O)[C@@H]1CCCN1C3`: the inhibition in vivo at 50 mg/kg in data set [2] was determined as 39.3%. Moreover, the inhibition in vivo at 25 mg/kg in data set [3] is 54.9%. The IC50 stood at 0.0017 µM in the data set with KB, 0.0002 µM in the data set with HT-29 and 0.0015 µM in the data set on A549. Further, in the data set on Mus musculus [4], the Activity entry is listed as “Non-toxic”.
As for `Oc1ccc2c3c(c4ccccc4c2c1)CN1CCC[C@H]1[C@H]3O`, the IC50 in the data set with KB was 1.96 µM; in the data set on HT-29, 0.458 µM; with A549, 0.354 µM.
With `Oc1ccc2c3c(c4cc5c(cc4c2c1)OCO5)CN1CCC[C@H]1[C@H]3O`, the IC50 amounted to 0.0255 µM in the data set with KB, 0.135 µM in the data set with HT-29 and 0.0544 µM in the data set on A549.
Regarding `CC1(C)Oc2cc3c4c(c5ccc(O)cc5c3cc2O1)[C@H](O)[C@@H]1CCCN1C4`, the IC50 with KB was determined as 0.742 µM; with HT-29, 0.487 µM; with A549 it was 0.928 µM.
Turning to `CCOc1cc2c3c(c4ccc(O)cc4c2cc1OCC)[C@H](O)[C@@H]1CCCN1C3`, the Activity result in the data set with Mus musculus [1] and in the data set with Mus musculus [4] was “Non-toxic” each time. For the same compound, the inhibition in vivo at 50 mg/kg in data set [2] was -10.6%. The inhibition in vivo at 25 mg/kg in data set [3] is -3.1%. Further, the IC50 in the data set on KB was 0.0109 µM; with HT-29 it was 0.0012 µM; in the data set with A549, 0.0007 µM.
In the case of `COc1cc2c(CBr)cc3ccc(OCc4ccccc4)cc3c2cc1OC`, the Activity result in the data set on Mus musculus [1] and with Mus musculus [5] was “Non-toxic” in each case.
As for `COc1cc2c3c(c4ccc(O)cc4c2cc1OC)[C@H](O)[C@@H]1CCCN1C3` [TYLOPHORIDICINE E], the Activity entry is given as “Toxic” with Mus musculus [1] and “Non-toxic” with Mus musculus [4]. Further, in data set [3], the inhibition in vivo at 25 mg/kg came out at 30.6%. Also, the concentration for half-maximal inhibition (IC50) in the data set on KB is 0.0052 µM; in the data set on HT-29, 0.0016 µM; in the data set with A549 it was 0.0005 µM.
